Test results: article PMC6598221 (Saudi Pharmaceutical Journal : SPJ, 2019)

Target: trypsin from porcine pancreas (Sus scrofa, UniProt P00761)
Experiment: trypsin inhibition assay
Assay type: biochemical
Outline: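 Porcine pancreatic trypsin. Test compound stock diluted twofold in 50 mM Tris buffer (20 mM CaCl2, pH 8.2). Trypsin and BAPNA added at final 40 and 160 µg/mL, incubated at 37 °C for 12 min, stopped with 30% acetic acid, A410 read. IC50 derived from % inhibition. Caffeic and tannic acids were reference inhibitors. Means ± standard errors; one-way ANOVA with Tukey's test, p < 0.05.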

trypsin from porcine pancreas, sequence (P00761 9-231): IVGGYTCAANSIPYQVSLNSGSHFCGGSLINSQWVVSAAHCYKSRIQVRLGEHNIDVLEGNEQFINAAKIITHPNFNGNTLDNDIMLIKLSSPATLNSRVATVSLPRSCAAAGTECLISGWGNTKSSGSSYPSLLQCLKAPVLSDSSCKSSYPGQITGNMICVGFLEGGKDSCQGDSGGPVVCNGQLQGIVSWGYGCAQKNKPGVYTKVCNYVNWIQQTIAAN

IC50 [mM] | IC50 trypsin inhibition [µg/mL] | Compound
40.6 |  | O=C(O)/C=C/c1ccc(O)c(O)c1 [caffeic acid]
 | 75.66 | tannic acid
